Screening results (PubChem BioAssay)
PLCb3 inh: inhibitors of human phospholipase C beta3. Q01970. Purified PLC-beta3, fluorogenic substrate, fluorescence. inhibition, % at 12.2 µM. 370,000 tested, 0.18% active. AID 720704; in the data active = inhibition above about 11%
ADAM17 inh: ADAM17 inhibition, QFRET primary screen. P78536. recombinant ADAM17, EDANS/DABCYL FRET peptide cleavage. 370,000 tested, 0.83% active. inhibition, % at 6.95 µM;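 active = inhibition above the mean of compounds lying between control limits plus 3 SD, set per campaign, cut at about 8.5% in these data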
ADAM10 inh: inhibitors of human ADAM10 | recombinant ADAM10, EDANS/DABCYL FRET peptide cleavage, 3 h | O14672 | 370,000 tested, 0.62% active | inhibition, % at 7 µM;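 active = inhibition above a per-campaign cutoff equal to the mean of compounds falling between control-based bounds plus 3 SD, cut at about 20% in these data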
Target sequence (O14672 214-748 limits assumed): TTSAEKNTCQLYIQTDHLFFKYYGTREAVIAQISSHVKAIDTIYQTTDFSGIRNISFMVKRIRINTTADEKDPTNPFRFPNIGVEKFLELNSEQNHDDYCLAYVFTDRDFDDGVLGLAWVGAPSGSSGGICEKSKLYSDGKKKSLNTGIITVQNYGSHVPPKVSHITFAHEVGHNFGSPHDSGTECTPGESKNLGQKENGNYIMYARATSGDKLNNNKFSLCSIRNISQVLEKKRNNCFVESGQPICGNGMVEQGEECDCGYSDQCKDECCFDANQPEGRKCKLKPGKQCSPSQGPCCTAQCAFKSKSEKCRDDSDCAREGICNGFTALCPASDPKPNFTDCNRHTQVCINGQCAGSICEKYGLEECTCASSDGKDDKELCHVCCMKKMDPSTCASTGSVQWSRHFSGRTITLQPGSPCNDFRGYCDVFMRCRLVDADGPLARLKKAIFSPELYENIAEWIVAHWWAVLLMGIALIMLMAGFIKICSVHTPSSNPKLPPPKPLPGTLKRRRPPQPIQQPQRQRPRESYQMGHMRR
Tb MetRS inh: Trypanosoma brucei MetRS inhibition. purified T. brucei MetRS, ATP depletion, Kinase-Glo luminescence. inhibition, % at 11.9 µM. AID 624268. 360,000 tested, 0.4% active;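 active = inhibition above a per-plate cutoff of the control wells' mean inhibition plus 3 SD, cut at about 5.5% in these data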
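System: purified T. brucei MetRS enzyme / Detection: Kinase-Glo luciferase luminescence reporting remaining unconsumed ATP / Medium: HEPES buffer with MgCl2, KCl, DTT, spermine, BSA, pyrophosphatase / Replication: singlicate, one well per compound / Evaluation: percent inhibition relative to median high and low control wells / Schedule: 2 h aminoacylation at 25 °C after 15 min preincubation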
PLCg1 inh: blocks human PLC-gamma1 enzyme activity; P19174; purified PLC-gamma1, fluorogenic substrate, fluorescence; inhibition, % at 12.2 µM; 370,000 tested, 0.84% active; AID 720700
PLCgamma1 ctr: inhibits human PLC-gamma1 in PLC-beta3 counter-screen. shares compounds with PLCg1 inh. purified PLC-gamma1, fluorogenic substrate, fluorescence. 3,300 tested, 3.1% active. inhibition, % at 12.3 µM
PLCbeta3 conf: human PLC-beta3 inhibition, confirmation. shares compounds with PLCg1 inh. purified PLC-beta3, fluorogenic substrate fluorescence. inhibition, % at 12.3 µM. 3,300 tested, 1% active. AID 743261; in the data active = inhibition above about 11%
A number is an active result; n = inactive; x = not tested or not shown. Shown are actives, neighbours in structure and some others; about 2.3% of the full set was active somewhere. Cut-off read from the data, not from the text of the source, unless noted: active = inhibition above about 9.5%; inactive = the rest.

SMILES	PLCb3 inh	ADAM17 inh	ADAM10 inh	Tb MetRS inh	PLCg1 inh	PLCgamma1 ctr	PLCbeta3 conf
COc1ccc(C)cc1N(CC(=O)NCCN1CCOCC1)S(=O)(=O)c1ccccc1	n	n	n	n	n	x	x
CC(SC(C)C(=O)NN=Cc1cccc(Cl)c1)C(=O)NN=Cc1cccc(Cl)c1 (stereo unspecified)	11	n	n	n	n	n	n
Cc1cc(C)nc(NC(=O)CSc2nnnn2-c2ccccc2)n1	n	n	n	n	12	n	n
Cc1ccc(SCc2cc(=O)[nH]c(Nc3nc(C)c4cccc(C)c4n3)n2)cc1	n	n	n	n	13	n	n
Cc1ccccc1NC1=C/C(=N\S(=O)(=O)c2ccc(C(=O)O)cc2)c2ccccc2C1=O	n	n	n	9.7	24.7	19.8	n
COc1cc(C(=O)Nc2ccc(Cl)c(C(F)(F)F)c2)cc(OC)c1OC	n	n	n	n	n	x	x
COc1ccc(C(C)=O)c(OCC(=O)NCCC2=CCCCC2)c1	n	n	n	n	n	x	x
Cc1c(C=O)c2ccccn2c1C(=O)c1ccccc1	n	n	n	n	n	x	x
O=C(NCc1ccccc1)c1ccc(S(=O)(=O)N2CCCc3ccccc32)cc1	n	n	n	n	n	x	x
CS(=O)(=O)c1nc(-c2ccc(Br)cc2)n[nH]1	n	n	n	n	18	15	n
COC(=O)[C@]12CCCCC=C1N(Cc1ccc(Cl)cc1Cl)C(=O)[C@H](CC(=O)N1CCC(c3ccccc3)CC1)C2	n	n	n	n	12	n	n
COc1ccccc1CNc1cncnc1	n	n	n	n	n	x	x
Cc1c(C(=O)NCc2ccccc2)sc(=O)n1Cc1ccccc1F	n	n	n	n	n	x	x
CCCCn1c(N)c(N(CC)C(=O)c2ccc(N3CCCC3=O)cc2)c(=O)[nH]c1=O	n	n	n	n	n	x	x
Cc1ccc(C2CC(c3ccc(Br)cc3)=NN2C(=O)CSC2=NN3CCCC(=O)N=C3S2)cc1 (stereo unspecified)	n	n	n	n	n	x	x
O=C(O)CC(C(=O)Nc1cccc(C(F)(F)F)c1)C1CCCO1 (stereo unspecified)	n	n	n	n	16	n	n
Nn1cnnc1N/N=C/c1ccc(F)cc1	n	n	n	n	16	n	n
O=C(Cc1ccccc1)Nc1cccc(NC(=O)c2cccs2)c1	n	n	n	n	11	n	n
CCn1c(=O)cc(SCC(=O)N(C)Cc2ccccc2)c2ccccc21	n	n	n	n	n	x	x
Cc1cc(Nc2ccc(Cl)cc2)n(-c2ccccc2)n1	n	n	n	n	n	x	x
Cc1ccc2c(CSc3nncn3C)cc(=O)oc2c1C	n	n	n	n	11	n	n
CCOC(=O)[C@H]1[C@H]2COc3ccccc3[C@@H]2N2C(=O)c3cc(F)c(F)cc3NC(=O)[C@@]12C	n	n	n	n	n	x	x
CC(C)(C)NCc1cc(Br)ccc1OCc1cccs1	n	n	n	n	n	x	x
Fc1ccc(-c2nnn(Cc3ccc(F)cc3Cl)n2)cc1	n	n	n	n	n	x	x
CCOC(=O)N1CCN(C(=O)c2ccc(Cn3c(=S)[nH]c4cc5c(cc4c3=O)OCO5)cc2)CC1	n	n	n	n	12	n	n
Cc1ccc(C2c3[nH]c4ccccc4c3C[C@H]3C(=O)N(c4ccccc4C(=O)N4CCC[C@@H]4C(=O)O)C(=O)N23)cc1 (stereo partly specified)	n	n	n	n	n	x	x
O=C(Nc1cccc(S(=O)(=O)C(F)F)c1)c1ccc(S(=O)(=O)N2CCCC2)cc1	n	n	n	n	n	x	x
CCOC(=O)NC(=O)c1cn(Nc2ccccc2)c(=O)[nH]c1=O	n	n	n	n	10	n	n
